Test system: MS2 coat protein
Assay: apparent Kd, MS2 coat protein; higher = weaker binding; RNA-MaP array; FMN 200 µM where present
Summary of the method: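 Green signal from SNAP-549-labelled MS2 coat protein was normalised to red-channel RNA signal and to the median Fmax of control clusters. The protein was titrated from 0.7 or 1.5 nM, doubling to 3 µM, without and then with constant ligand, over designs transcribed by stalled E. coli RNA polymerase on Illumina sequencing-chip clusters, in 100 mM Tris-HCl pH 7.5, 80 mM KCl, 4 mM MgCl2, BSA, DTT, yeast tRNA and Tween-20. The apparent Kd is the median of filtered per-cluster binding-curve fits.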

[1] = designed as: ON switch for flavin mononucleotide, no ligand
[2] = ligand present: flavin mononucleotide, designed as: ON switch for flavin mononucleotide
[3] = designed as: OFF switch for flavin mononucleotide, no ligand
[4] = ligand present: flavin mononucleotide, designed as: OFF switch for flavin mononucleotide

Sequence | apparent Kd [1] [µM] | apparent Kd [2] [µM] | apparent Kd [3] [µM] | apparent Kd [4] [µM]
AACCUAUUACAGAAGGCCAGCUACAUGAGGAUCACCCAUGUCGAGUCAUGGAGGAUAUGUAGUAAUCUGCACGCGUGCGGGCAC | 0.0498 | 0.00665 | – | –
ACUUUAGUAUCACAUGUAUUACAUGAGGAUCACCCAUGUUACUAGGAUAUGUAUUAGAAUUUACAACAGAAGGAGUAAGAAUGU | – | – | 0.00817 | 0.00983
UUAUAAAAGCAGAAGGGCCGAUUAAGGAUCCGCAUGGCGCUGGACAUGAGGAUCACCCAUGUAAGGCAGGAUAUGCAAAAUAAG | – | – | 0.458 | 0.0248
AUUUUAAUAUAGGAUAUCGAAUUUAUUAAUUAUCGAGAAGGAUAAACAUGAGGAUCACCCAUGUGGUAUCAUGG | – | – | 0.21 | 0.274
UUAACACAUGAGGAUCACCCAUGUUAGGAUAUUGUGGUGGGAACAACUGGGAAACGCACGAGAAGGGACACACA | – | – | 0.0357 | 0.0262
UGCGUACAAGCAAACAUGAGGAUCACCCAUGUGGUCUCAUGCGAGGAUAUCGGGAAGGAGGAUUCCGAGAAGGUGCGGUGAGCC | 0.116 | 0.0279 | – | –
GACAUGAGGAUCACCCAUGUCCAUGCAAGAGUAGUUGAGACCAGAAGGACCGUGCGGAGCGCAGGGUAGGAUAUGGAGCCCUCA | 0.0324 | 0.00946 | – | –
UAGGACUUCGUAGGAUAUGUAUUUGAUUUCUACAUGAGGAUCACCCAUGUUUGCAUUUUUUUUUGACAGAAGGACGUGGUCGAA | 0.0303 | 0.0173 | – | –
CGGUCAUGAGGAUAUCGAGGUUAGUACAUGAGGAUCACCCAUGUUAUCCAGGUGUCGGUUCGAGAAGGCAUGUCCG | – | – | 0.461 | 0.753
GUAGCAUACCGAGGAUAUUCAUACCGGAAACGGACAUGAGGAUCACCCAUGUGGCGAAAGCCUUAGGAGAAGGCGGAAUGCUAC | 0.0164 | 0.0123 | – | –
AAACACGGACAUGAGGAUCACCCAUGUGGCGAAAGCCUUGGGAGAAGGCCGUAUGCAAAGCAUACGGAGGAUAUCCAUACCGUG | 0.0181 | 0.00634 | – | –
UAUUUACAUGAGGAUCACCCAUGUCAGGAUAUGUUUCUAUCGUCGAAAGAUGAUAUUUGCAGAAGGGACAAUAU | – | – | 0.0361 | 0.0725
CGAUCCCUGUAGAAGGGAGCACCGCAAAACGUGAACCGGUCGCACCGGUGCUUAGGAUAUACAUGAGGAUCACCCAUGUAAAGG | – | – | 0.0153 | 0.0203
CUUACACAUGAGGAUCACCCAUGUGAGGAUAUGCGUACGUUGUCCGUAGGCGACGUGCGCAGAAGGCGCUUGGU | – | – | 0.0616 | 0.062
UUUUUGUGAGGAUAUCAGUAGUAAAAAAAUAAAAUUACUACUGAGAAGGCACAUGAGGAUCACCCAUGUUUUUC | – | – | 0.0382 | 0.117
UGGGACGUGGGAGGAUAUCGGCCUGUAACAGUACGAGAAGGCCCAGUCCAAUAACAGACGGACAUGAGGAUCACCCAUGUCUCA | 0.0432 | 0.0143 | – | –
GUCAGCUCGUGAGGAUAUACAACACUGCUUCGGCAGUGUAUUAAGGUCACAUGAGGAUCACCCAUGUAGAAGGCACGAGCUGAU | – | – | 0.00812 | 0.105
UGGUACAACGGAGGAUAUCAUGUAAAUACAUGAGGAUCACCCAUGUCGUACGAGAGUACGGAGAUUGAGAAGGCCGUUGUACCU | 0.0257 | 0.0161 | – | –
GAUUAACAUGAGGAUCACCCAUGUCGUUUUAUGGGAGGAUAUACGUGGACCGUAGUCCGCGUAGAAGGCCUAAUUG | 0.125 | 0.0304 | – | –
GGGCCCGGUGUGAGGAUAUGGGCCCGGAAACGGGCCCAGAAGGCACAUGAGGAUCACCCAUGUAAGCCGGGCCC | – | – | 0.0154 | 0.0157
GCGCACUAAGUGAGGAUAUCGAUUUUUUUUAGGAUCGAGAAGGCACAUGAGGAUCACCCAUGUUUGACGUGCGC | – | – | 0.0155 | 0.0152
AUGUGGUGCGUAGGAUAUCAUUGAGGGUCACCCUGAGAAGGACGUGAGGACAUGAGGAUCACCCAUGUGGAUCACCCAUGUCAU | – | – | 0.245 | 0.288
UUACUACAUGAGGAUCACCCAUGUCAGGAUAUUGUAUAUGCCUUGGAAUACGUGUUUACAAGAAGGGACUAUAU | – | – | 0.0241 | 0.0254
AGCAACAUGAGGAUCACCCAUGUUGGUUCGAAAACGGACUCACAGGAUAUGCAACGUGAUCGUUUGCAGAAGGGUGCGUCCUCA | 0.0184 | 0.0284 | – | –
UUUUAACAUGAGGAUCACCCAUGUGAGGAUAUCGAAAUUUAUAUUAAUAUUUAUAUAACGAGAAGGCACAUUUU | – | – | 0.0684 | 0.0901
UUUAUUUUUAGAGGAUAUAUUGUGUGUGAGAGAAUAGAAGGCUAAACAUACAUGAACAUGAGGAUCACCCAUGUCACCCAUGUU | 0.0782 | 0.0549 | – | –
GGUGGUGUCCGAGGAUAUCGUUAGGCGUUGUUGCGAGAAGGCGGACAUGAGGAUCACCCAUGUUUGAUGAAAGAGGAGGUUGUG | – | – | 0.0985 | 0.123
AUACUCAUGUAAGGAUAUGCAGCCGUUUCGGCUGCAGAAGGUACUAUAAUACAUGAGGAUCACCCAUGUCUUUUUAAUUUAGAC | 0.153 | 0.0399 | – | –

Sequence | apparent Kd [1] [µM] | apparent Kd [2] [µM] | apparent Kd [3] [µM] | apparent Kd [4] [µM]
GGGCCGGUGGAGAAGGAGCGUGCGAAACGCAUGCUAGGAUAUCCACAUGAGGAUCACCCAUGUGGGAAUAUCUGGUUUUCACAG | – | – | 0.00385 | 0.00465
GUUCGGGCAGGAUAUACAUGAGGAUCACCCAUGUGUGUCCAUACGCGUGAGUCCUCGUGUAGAAGGGUUUGGGC | – | – | 0.0232 | 0.0174
UUUUUGAAGCUUCGUUAAUACAGUUAGGAUAUGAGAGACAUGAGGAUCACCCAUGUGCAUGUUGAUUAGAAGGAACAACUAUCU | – | – | 0.0201 | 0.0174
AGUCGGAGCAGAGGAUAUACAUGAGGAUCACCCAUGUAAUAAAUCCAAGCCUGGAAACAGGCAAUGUAGAAGGCUGCUCCGACA | – | – | 0.0168 | 0.0788
CCAAUGUAAGGAUAUGACAAUGGUAUCUUCGGAUACCAUUGUCAGAAGGUACAUGAGGAUCACCCAUGUAUAAA | – | – | 0.0187 | 0.0411
AGGAAGUUAGGAUAUGCUGCUCGUCACUUGCGUGAUGAGUAGCAGAAGGGACAUGAGGAUCACCCAUGUAAAGA | – | – | 0.0368 | 0.0219
AAUAAACAUGAGGAUCACCCAUGUGAGGAUAUGGUAUUAUUUGGACAGUUAUGAUAUACCAGAAGGCACAAAUA | – | – | 0.028 | 0.0468
CGAUAAAGGUGAGGAUAUGAGAAUAGAAAGAAAUCAGAAGGCACACAUGAGGAUCACCCAUGUGAGUUCUUGAGAUUACAUGGU | – | – | 0.0149 | 0.0151
UUUCUGUGAGGAUAUCAGUAGUAAAUAAAUAAAAUUACUACUGAGAAGGCACAUGAGGAUCACCCAUGUUCCUU | – | – | 0.0122 | 0.0297
UGUGAGUUGAUGUUAGAUAGGAGUACAUGAGGAUCACCCAUGUAGGAUAUUCAAAGACGAAGAUAGAAGAAGGACAUAGGUUUC | – | – | 0.0214 | 0.0181
CCAUGCGGAUGAGGAUAUUCAUUCAUGAGGAUAGAAGAAGGCGUACAUGAGGAUCACCCAUGUAUACACAUGAGGAUCCCUUAC | – | – | 0.385 | 0.372
CCAGGCUUCGAGAAGGACAUGAGGAUCACCCAUGUGCGUGUAAAACAGCCAAAAGGCUGCAUCAUGUAGGAUAUCGGAGUCUGC | – | – | 0.275 | 0.0955
GUGCAUUCGUAGAAGGGUGACAUGAGGAUCACCCAUGUGCGCUGGGCUCGGGAUGCAUCAGCGCCACAGGAUAUACGAAGCACC | 0.117 | 0.106 | – | –
GUCAGCUCGUGAGGAUAUACAACACUGCUUCGGCAGUGUAUUAAGAUCACAUGAGGAUCACCCAUGUAGAAGGCACGAGCUGAU | – | – | 0.0421 | 0.832
GCGUACAUAUCAGGAUAUCAUAUAAUUGUUUAUCUCAGUGUAUACAUGAGGAUCACCCAUGUUCUUGAGAAGGGAUAUGUACGC | – | – | 0.00824 | 0.00868
UCUGGAGGAAAACAGACGAAGUGGCCAGAAGGUGAAUGCCACAUGAGGAUCACCCAUGUUUCGAUCAAGGAUAUGGUUUCUCAC | 0.185 | 0.0724 | – | –
CUUUUUUUUGUGAGGAUAUACUGUUAUUAAAGUUAGUAGAAGGUACAUGAGGAUCACCCAUGUUAAUUACUUUA | – | – | 0.0143 | 0.0138
AAAAGACAUGAGGAUCACCCAUGUUAAGACGUGGGAGGAUAUGCAUGGCAAACAUGCUGUGCAGAAGGCCCGUGUC | 0.0584 | 0.0231 | – | –
AAAUUUAACGAAGGAUAUGCUGACAUGAGGAUCACCCAUGUGUGCCUUGUGUUACUGAUUAGGUUGCAGAAGGUCGUAUACAUA | – | – | 0.23 | 0.948
GCCGCACAUGAGGAUCACCCAUGUAAUUACAUGGGAGGAUAUCAGUGCUCGAAAGAGCACUGAGAAGGCCUGAGGC | 0.0813 | 1.07 | – | –
AGCGCCAUCGUGAGAUGGCGUAUUACAUGAGGAUCACCCAUGUAGGAUAUCGAUUGCUUUGCAGUCGAGAAGGACAUGUUCUUG | – | – | 0.0515 | 0.0917
GGAUUGAAUGAGGAUAUCGUAUUAGGUGUAAUGCGAGAAGGCAUGACAUGAGGAUCACCCAUGUAGUGUGGGUU | – | – | 0.509 | 0.772
ACUUUGUUUGAGAAGGUGAAGUGGAAACAUGAGGAUCACCCAUGUAUUAGGAAGCCUGGUUUUGUCAAGGAUAUCGGGUAAAGA | 0.012 | 0.0101 | – | –
AAAUUUUGUCAAGGAUAUGUAUAAUUGAUUUGAAAACAUGAGGAUCACCCAUGUAUAUUGUGGGAACAGAAGGUGAAUAAGUAA | – | – | 0.209 | 0.19
UACAUCAAUGAAGGAUAUCGAUAUCCAACAUGAGGAUCACCCAUGUUGAGGAUCACCCAUGUAAAUGAGAAGGUUAACAUAACU | 0.0949 | 0.0833 | – | –
UUUUAACAUGAGGAUCACCCAUGUGAGGAUAUCGAAAUUUAUAUUAAUAUUAUUUUAUCGAGAAGGCACAUUUU | – | – | 0.0961 | 0.124
GUCUACCUAGGAUAUACAUGAGGAUCACCCAUGUAAAGUUUCGUAAAAAGAUAAUCGAGUAGAAGGAGGUGGAU | – | – | 0.0203 | 0.0209

From the EternaBench riboswitch data
